Measurements published in ChEMBL document CHEMBL2413079, “Synthesis of novel psoralen analogues and their in vitro antitumor activity” (2013).

Experiments:
Type in all cases: functional
TCC-SUP = assay: Growth inhibition of human TCCSUP cells after 48 hrs by MTS assay
Method in brief: (§1)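 Cells grown in DMEM with 10% FBS (15% FBS for TCC-SUP) and 1% penicillin/streptomycin. DMSO stocks freshly diluted in medium; five concentrations tested over 48 h exposure. MTS reagent added for 2 h at 37 °C, 5% CO2, then absorbance read at 490 nm. Viability taken as % of control; GI50 from dose–response curve. Three independent cultures, 4 wells per concentration.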

MDA-MB-231 = assay: Growth inhibition of human MDA-MB-231 cells after 48 hrs by MTS assay; details: MDA-MB-231, 48 h; method in brief: as §1
HeLa = assay: Growth inhibition of human HeLa cells after 48 hrs by MTS assay; method in brief: as §1

| GI50 (MDA-MB-231) [nM] | GI50 (HeLa) [nM] | Compound | GI50 (TCC-SUP) [nM] |
| --- | --- | --- | --- |
| 230 | 46 | O=c1ccc2c(ccc3c4ccccc4[nH]c23)o1 | 27 |
| 413 | 37 | CCOC(=O)c1cc2c(ccc3c4ccccc4[nH]c23)oc1=O | 30 |
| 265 | 47 | O=C(O)c1cc2c(ccc3c4ccccc4[nH]c23)oc1=O | 18 |
| 78 | 42 | Cc1cc(=O)oc2cc3[nH]c4ccccc4c3cc12 | 66 |
| 60 | 35 | Cc1cc(=O)oc2cc3c(cc12)oc1ccccc13 | 41 |
